Measurements taken from PubChem BioAssay AID720543 (The Scripps Research Institute Molecular Screening Center, 2013).
Several values for one entry are separate records, joined by “and”; a condition that tells them apart may be missing. Equal values may be shown once. About 2,000 (0.54%) of roughly 370,000 compounds were called active.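 The calls were made as follows: active = inhibition exceeding the mean over every tested compound plus 3 SD (cut at about 30% in these data); inactive = the rest.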 This excerpt belongs to a sample that is enriched for actives. A structure can be active in one record and inactive in another.

biological target: (Lyso)-N-acylphosphatidylethanolamine lipase (Mus musculus) (UniProt Q8VD66); experiment: mouse ABHD4 hydrolase activity blockers – biochemical, fluorescence polarization, primary screen (AID 720543); settings: purified mABHD4, FP-Rh probe fluorescence polarization; at 8.92 µM; stronger effect = higher value;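 also: 0% = plate median of compound wells and 100% = S159A mutant with DMSO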
Sequence (Q8VD66 whole entry, looked up): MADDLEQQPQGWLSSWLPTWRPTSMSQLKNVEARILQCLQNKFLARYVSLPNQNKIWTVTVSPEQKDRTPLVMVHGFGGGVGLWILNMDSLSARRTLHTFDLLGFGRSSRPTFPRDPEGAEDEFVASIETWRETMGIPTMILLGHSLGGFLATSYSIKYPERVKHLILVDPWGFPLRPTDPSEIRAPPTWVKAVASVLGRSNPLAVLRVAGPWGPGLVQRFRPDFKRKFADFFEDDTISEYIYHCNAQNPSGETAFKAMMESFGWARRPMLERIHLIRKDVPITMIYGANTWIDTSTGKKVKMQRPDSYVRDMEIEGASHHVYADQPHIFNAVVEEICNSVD
How it was run: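 Test system: mouse ABHD4 enzyme, wild type. Reagent: FP-Rh fluorescent activity-based probe, added after compound pre-incubation. Timing: pre-incubation 45 min, probe exposure 60 min, at 25 °C. Technique: FP readout, ex 525 nm / em 598 nm. Benchmarks: high control S159A mutant with DMSO, low control median of compound wells.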

inhibition, active:
Cc1ccc(S(=O)(=O)/N=C2\C=C(NS(=O)(=O)c3ccc(C)cc3)C(=O)c3ccccc32)cc1 40.1%, O=[N+]([O-])c1cc(Br)c(O)c(/C=N/Nc2nc3ccccc3s2)c1 38.8%, O=c1[nH]c2ccccc2n2c(-c3ccccc3)nnc12 43.1%, C/C(=N\NC(=O)c1ccc(C)cc1)C1C(=O)c2ccccc2C1=O 32.6%, O=C(c1cccnc1)N(c1cc2sc(=O)oc2c2ccccc12)S(=O)(=O)c1ccccc1 61.7%, COCCNC(=O)Nc1ccc2nc(-c3ccco3)c(-c3ccco3)nc2c1 50.8%, COc1ccc(Br)cc1/C=N/Nc1ccc(S(=O)(=O)Nc2ccccc2C(=O)O)cc1[N+](=O)[O-] 38.4%, COc1ccc2nc(Nc3nc4ccc(NC(C)=O)cc4s3)sc2c1 37.7%, CCC(C)Cn1c(O)cc2nn(-c3nc4ccccc4s3)c(=O)c-2c1C (stereo not given) 44.6%, Cc1oc2cc(Br)c(O)c(Br)c2c1C(=O)c1ccccc1 44.9%, CC(=O)Oc1ccc(N(C(C)=O)S(=O)(=O)c2ccc3ccccc3c2)cc1Br 32.3%, Nc1ccc2nc3c(=O)[nH]c(=S)[nH]c3nc2c1 53.6%, CC(C)COC(=O)n1c(=O)oc2ccc(S(=O)(=O)N3CCCCC3)cc21 42.3%, COCCOC(=O)c1sc(=S)n(CCOC)c1N 52.1%

inhibition, inactive:
O=C(c1ccc2c(c1)N(Cc1ccc(F)cc1)C(=O)CS2)N1CCOCC1 -7.7%, CCOc1ccccc1NS(=O)(=O)c1c[nH]c(C(=O)OC)c1 -5.46%, C=CCN1C(C(=O)OC)CN(Cc2cn(Cc3ccccc3)nn2)CCS1(=O)=O (stereo not given) -0.95%, COC(=O)[C@]12C[C@H](CC(=O)NCCCCc3ccccc3)C(=O)N(Cc3ccc4c(c3)OCO4)C1=C[C@H](C(C)(C)C)O[C@@H]2C 0.01%, C#CCN([C@H](C(=O)OC)C(C)CC)S(=O)(=O)c1ccccc1Br (stereo not given in full) -0.06%, CCOc1ccccc1C(=O)N1CCC[C@@H]1C(=O)N1CCC[C@H]1C(=O)NCc1ccccc1 1.14%, COC(=O)c1cccc(Cn2ccc3ccc(-c4ccc5ccn(C(=O)C6CCCCC6)c5c4)cc32)c1 3.18%, Cc1cc(C)nc(NC(=S)N2CCN(c3ccc(C(F)(F)F)cn3)CC2)c1 8.35%, CCOC(=O)[C@]12CCCC=C1N(Cc1ccc(OC)cc1)C(=O)[C@@H]2CC(=O)N1CCOCC1 5.88%, CCOC(=O)[C@]12CCC=C1N(Cc1ccccc1)C(=O)[C@H](CC(=O)N1CCCC1)C2 -6.55%, C=C(C)C1CC23C(=O)C4(C(=O)c5ccccc5)C[C@@]5(C)CCC(CC2C1(C)C)(C4=O)C35OC (stereo not given in full) -1.09%, COCCNC(=S)Nc1cc(S(=O)(=O)N2CCOCC2)ccc1N1CCCCC1 1.6%, O=C(c1ncn2c1c(=O)[nH]c1ccccc12)N1CCc2ccccc2C1 -9.48%, Cc1ccc(NC2CCCN(C(=O)CCC3(C)CC3)C2)cc1C (stereo not given) 8.21%, Nc1ncnc2c1ncn2[C@@H]1O[C@H](CNS(=O)(=O)c2ccc(-c3ccno3)s2)[C@@H](O)[C@H]1O -3.46%, CCOC(=O)C1CCN(C(=O)C(C)(C)NC(=O)Nc2ccc(F)c(F)c2)CC1 -6.47%, COC(=O)C1=C(C(=O)OC)C2C=C(C(C)C)C1C(=O)C2(C)O (stereo not given) -1.36%, CCCCC(=O)N[C@@H]1CC[C@@]23CCCN2C(=O)CCC[C@H]3[C@H]1C 3.19%, CCOC(=O)C1CCN(C(=O)c2oc3ccc(S(=O)(=O)N4CCCCCC4)cc3c2C)CC1 6.37%, CO[C@@H]1CN(C)C(=O)c2cc(NC(=O)C3CC3)ccc2OC[C@H](C)N(C(=O)CN2CCOCC2)C[C@@H]1C -0.34%, COc1ccc(C(C#N)Nc2ccc(C)cc2)cc1 (stereo not given) 0.68%, CC1CCCCC1NC(=O)CSc1nnc(-c2ccncc2)n1CCCN(C)C (stereo not given) 18.4%, CC(C)(C)c1ccc(S(=O)(=O)NC(=O)C2(C)CCN2C(=O)CC2CC2)cc1 (stereo not given) -2.61%, O=C(C1CCCO1)N1CCN(S(=O)(=O)c2ccc(Br)cc2)CC1 (stereo not given) 1.47%, CC(C)(C)NC(=O)C(c1cccnc1)N(C(=O)c1cnco1)c1ccc(C(C)(C)C)cc1 (stereo not given) -5.63%, Cc1ccccc1NC(=O)C1CCN(c2ncccn2)CC1 -7.6%, O=C(CSc1nc2ccccc2s1)N=Nc1c(O)[nH]c2ccccc12 -11.2%, [O-][n+]1ccc(OCc2ccccc2)cc1 1.3%, Cc1ccc(C)c(NC(=O)CCS(=O)(=O)c2ccccc2)c1 -4.18%, CCCCCCN1CCS(=O)(=O)N(Cc2ccc(C(F)(F)F)cc2)C(C(=O)OC)C1 (stereo not given) -4.07%, CCCC(=O)N1c2ccc(-c3csc(N)n3)cc2CC1C (stereo not given) 6.5%, CCC[C@H]1C(=O)CC[C@@]23CCCN2C(=O)CCC[C@@H]13 -0.16%, COC(=O)CC1CCc2cc(C)cc(C(CC(C)C)NC(=O)[C@H](CC(C)C)NC(=O)OCc3ccccc3)c2O1 (stereo not given in full) 1.24%, CCOc1ccc(Oc2c(Cl)cnn(-c3ccc(C)cc3)c2=O)cc1 5.6%, CCOC(=O)[C@]12CCCC3=C1N(CCC3)C(=O)[C@@H](CC(=O)NCC13CC4CC(CC(C4)C1)C3)C2 3.95%, CC12C(=O)N(n3cnnc3)C(=O)C1C1C=CC2C1 (stereo not given) -1.34%, CCCC1CCC2(CCCN2CCOC(=O)NCc2ccccc2)CC1 (stereo not given) -7.41%, CCOC(=O)C1(S(=O)(=O)c2ccc(Cl)cc2)CCN(Cc2ccccc2)CC1 -3.97%, COC(=O)[C@]12C[C@H](CC(=O)NCCc3ccccc3OC)C(=O)N(Cc3ccco3)C1=C[C@H](C(C)C)O[C@@H]2C1CC1 -4.62%, CC(C)CNC(=O)OCc1cn(Cc2ccc(F)cc2)nn1 -1.25%, COC(=O)C1CN(CC(C)C)CCS(=O)(=O)N1Cc1ccc(C)cc1 (stereo not given) 2.37%, O=C(CSc1nnc(-c2ccccn2)n1-c1ccc(Cl)cc1)Nc1ccccc1-c1ccccc1 -9.15%, CCCC(=O)N1CCC1(C)C(=O)NS(=O)(=O)c1ccc(Cl)cc1 (stereo not given) -1.74%, Cc1ccc(Cn2cc(CN3[C@@H](CC(C)C)COc4ccc(Cl)cc4S3(=O)=O)nn2)cc1 4.37%, CC1CCN(c2ccc(C(=O)Nc3nnc(C4CC4)s3)cc2[N+](=O)[O-])CC1 2.94%, CCOC(=O)C1(Cc2ccccc2)CCN(Cc2cn(C(C)=O)c3ccccc23)CC1 -1.19%, Cc1nc2ccc(C(=O)N3CCN(C(=O)C(C)(C)C)CC3)cc2n1C1CCCC1 -2.14%, COC(=O)[C@]12C[C@H](CC(=O)NCC34CC5CC(CC(C5)C3)C4)C(=O)N(Cc3ccc(Cl)cc3Cl)C1=C[C@H](COCc1ccccc1)O[C@@H]2C 2.69%, CC(C)c1ccc(NC(=S)NC2CC3C=CC2C3)cc1 (stereo not given) -0.07%, COc1ccc([C@H]2OC(=O)C[C@H]2C(=O)N2CCN(c3ccccc3F)CC2)cc1OC 0.9%, O=C(NCCCc1ccccc1)[C@H](Cc1ccccc1)NC1(C(=O)NCCc2c[nH]c3ccccc23)CCC1 -14.2%, Cc1nc2cc(C(F)(F)F)ccc2n1CCNc1nc(-c2cc(Cl)c(N)c(Cl)c2)cs1 5.15%, O=C(Nc1cc(Cl)cc(Cl)c1)OCCN1CCCC12CCC(c1ccccc1)CC2 (stereo not given) 2.15%, Cc1c(NC(=O)C(=O)N/N=C/c2cccs2)c(=O)n(-c2ccccc2)n1C 3.46%, CC(Oc1ccc(Cl)cc1)c1ccnn1S(C)(=O)=O (stereo not given) 1.1%, Cc1cccc(N2CCN(C(=O)c3ccccc3NC(=O)C3CCCCC3C(=O)O)CC2)c1 (stereo not given) 2.26%, C/C(=N\NC(=O)CNC(=O)C(c1ccccc1)c1ccccc1)c1ccc(C)cc1 0.45%, COc1ccc(C(CC(=O)c2ccccc2)S(=O)(=O)c2ccccc2)cc1 (stereo not given) -2.98%, C=C1C(C(C)C)N(C)C2=NC(c3ccccc3)CC(=O)N12 (stereo not given) -4.4%, COC(=O)c1ccccc1-n1cc(COC(=O)NCCc2ccccc2)nn1 4.86%, Cc1ccc(S(=O)(=O)N[C@H](CO)C(C)C)cc1 -3.46%, CCOc1ccc(S(=O)(=O)NCCC(=O)NCC(C)(C)N2CCOCC2)cc1 4.91%, c1csc(-c2nnc(COc3ccc4c(c3)OCO4)o2)c1 2.17%, C/C=C/C(=O)OCc1csc(CC(=O)Nc2ccccc2C)n1 -5.94%, CCN1C(=O)/C(=C\N2CCOCC2)SC1=S 9.79%, CN(C(=O)COc1ncnc2c1cnn2-c1ccccc1)C1CCCCC1 -16.6%, CC1CN(C(=O)c2cccc(NS(=O)(=O)c3ccc(Br)cc3)c2)CC(C)O1 (stereo not given) 3.29%, COC(=O)[C@]12C[C@H](CC(=O)NCc3cccc4ccccc34)C(=O)N(CCc3ccc(OC)c(OC)c3)C1=C[C@H](C1CCCC1)O[C@@H]2C -10.3%, CC1CCN(c2ccc(S(=O)(=O)Nc3cc(C(=O)O)cc(C(=O)O)c3)cc2[N+](=O)[O-])CC1 -0.48%, CN1CCN(C(=O)C(=O)c2cn(CC(=O)N3CCCC3)c3ccccc23)CC1 8.39%

inhibition, 9.75% (inactive) and 31.2% (active):
CCN1C(=O)/C(=C2/Sc3ccccc3N2CCCS(=O)(=O)O)SC1=S
